Experimental data from different studies.
Compare with care: the assays were run in different laboratories.
Target: G protein-coupled receptor kinase 6 (GRK6, Homo sapiens, UniProt P43250)

O=C(Nc1cnn(-c2csc(C(=O)NC3COC3)c2)c1)Nc1ccccc1Cl
remaining activity (enzyme activity, inhibitor; 5 µM): 97.9%

Cc1cc(NC(=O)c2cccc3cc(-c4cccc5[nH]nc(N)c45)ccc23)ccc1F
activity vs control (enzyme activity, inhibitor; 0.1 µM): 93%

CCCS(=O)(=O)Nc1ccc(F)c(C(=O)c2c[nH]c3ncc(-c4ccc(Cl)cc4)cc23)c1F
inhibition (enzyme activity, inhibitor; 1 µM): < 10%

CN1CC(Oc2cnc(C#N)cc2-c2ccn3nc(NC(=O)C4CC4)cc3c2)C1
inhibition (enzyme activity, inhibitor; 1 µM): 9%

COc1cc2ncnc(Nc3ccc(Oc4ccccc4)cc3C)c2cc1OC
inhibition (enzyme activity, inhibitor; 1 µM): 0%

CNC(=O)c1cc(Oc2ccc(NC(=O)Nc3ccc(Cl)c(C(F)(F)F)c3)cc2)ccn1
inhibition (enzyme activity, inhibitor; 10 µM): 1%

CCN(CC)c1ccc(C2=NNC(=O)CC2C)cc1[N+](=O)[O-] (stereo not drawn)
remaining activity (enzyme activity, inhibitor; 10 µM): 105%

CC(C)(O)[C@H]1CC[C@H](Nc2ccc3ncc(-c4cccc(C(F)(F)F)c4)n3n2)CC1
remaining activity (enzyme activity, inhibitor; 1 µM): 90.6%

Cc1ccc(Nc2nccc(N(C)c3ccc4c(C)n(C)nc4c3)n2)cc1S(N)(=O)=O
inhibition (enzyme activity, inhibitor; 0.3 µM): 11%

CC(C)(C)c1nc(-c2cccc(NS(=O)(=O)c3c(F)cccc3F)c2F)c(-c2ccnc(N)n2)s1
remaining activity (enzyme activity, inhibitor, radiometric; 1 µM): 79%

CCN(CC)CCNC(=O)c1c(C)[nH]c(/C=C2\C(=O)Nc3ccc(F)cc32)c1C
inhibition (enzyme activity, inhibitor; 0.3 µM): 31%

N#CCCc1ccc2c(c1)-c1[nH]c3ccc([N+](=O)[O-])cc3c1CC(=O)N2
remaining signal (cell-free assay; 0.5 µM): 91.5%
